Experimental data from ChEMBL document CHEMBL1933017, “Synthesis and biological evaluation of some thiazolidinones as antimicrobial agents” (2012).
Values after ≈ are worked out from the molar mass of the structure shown.

Columns and labels:
Aspergillus niger [1] = assay: Antifungal activity against Aspergillus niger after 48 hrs by agar streak dilution method; format: functional
Summary of the method: (§1)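 Fungal MIC by agar streak dilution on Sabouraud dextrose agar, poured 4–5 mm deep. Compound from a DMSO stock (100 μg/mL) was incorporated at serial concentrations of 3.12–100 µg/mL. Plates were inoculated with about 10⁵ CFU/mL of suspension and incubated at (37 ± 1) °C for 48 h. Each value is the mean of three independent experiments.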

Salmonella typhi [2] = assay: Antibacterial activity against Salmonella Typhi at 100 ug/disc after 24 hrs by disc diffusion method; format: functional, Salmonella enterica subsp. enterica serovar Typhi; conditions: Salmonella enterica, read-out: DIZ
Summary of the method: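 Paper disc diffusion on Mueller-Hinton agar poured 5 mm deep; 10⁵ CFU/mL suspension (0.5 McFarland) swabbed over surface. 6.25 mm filter paper discs soaked in compound in DMSO, incubated 24 h at (37 ± 1) °C; inhibition zone diameter in mm. DMSO disc as blank; ciprofloxacin 100 µg/disc as reference. Mean of three independent experiments.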

Bacillus cereus [3] = assay: Antibacterial activity against Bacillus cereus at 100 ug/disc after 24 hrs by disc diffusion method; format: functional; conditions: read-out: DIZ
Summary of the method: (§2)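 Paper disc diffusion on autoclaved Mueller-Hinton agar poured 5 mm deep. Agar was swab-inoculated with 10⁵ CFU/mL suspension (0.5 McFarland). Discs 6.25 mm across were soaked in compound solution in DMSO (3.12–100 µg/mL) and plates incubated 24 h at (37 ± 1) °C. Read-out was inhibition zone (mm). DMSO control disc; ciprofloxacin or ketoconazole reference, 100 µg/disc. Mean of three independent experiments.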

Candida albicans [4] = assay: Antifungal activity against Candida albicans after 48 hrs by agar streak dilution method; format: functional; summary of the method: as §1
Proteus vulgaris [5] = assay: Antibacterial activity against Proteus vulgaris after 24 hrs by agar streak dilution method; format: functional
Summary of the method: (§3)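 MIC by agar streak dilution. Graded amounts of DMSO stock (100 μg/mL) were mixed into molten sterile nutrient agar and poured 4–5 mm deep. Serial concentrations spanned 3.12–100 µg/mL. Plates were inoculated with about 10⁵ CFU/mL of bacterial suspension and incubated at (37 ± 1) °C for 24 h. Each value is the mean of three independent experiments.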

Proteus vulgaris [6] = assay: Antibacterial activity against Proteus vulgaris at 100 ug/disc after 24 hrs by disc diffusion method; format: functional; conditions: read-out: DIZ; summary of the method: as §2
Staphylococcus aureus [7] = assay: Antibacterial activity against Staphylococcus aureus after 24 hrs by agar streak dilution method; format: functional; summary of the method: as §3
Candida albicans [8] = assay: Antifungal activity against Candida albicans at 100 ug/disc after 24 hrs by disc diffusion method; format: functional; conditions: read-out: DIZ; summary of the method: as §2
Salmonella typhi [9] = assay: Antibacterial activity against Salmonella Typhi after 24 hrs by agar streak dilution method; format: functional, Salmonella enterica subsp. enterica serovar Typhi; conditions: Salmonella enterica
Summary of the method: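 Agar streak dilution: DMSO stock (100 µg/mL) graded into molten sterile nutrient agar, poured 4–5 mm deep and solidified. Plates carry serial dilutions spanning 3.12–100 µg/mL. Applied ~10⁵ CFU/mL suspension, then incubated 24 h at (37 ± 1) °C. MIC read as the lowest inhibitory concentration; each value is the mean of three independent experiments.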

Bacillus cereus [10] = assay: Antibacterial activity against Bacillus cereus after 24 hrs by agar streak dilution method; format: functional; summary of the method: as §3
Aspergillus clavatus [11] = assay: Antifungal activity against Aspergillus clavatus after 48 hrs by agar streak dilution method; format: functional; summary of the method: as §1
Escherichia coli [12] = assay: Antibacterial activity against Escherichia coli after 24 hrs by agar streak dilution method; format: functional; summary of the method: as §3
Staphylococcus aureus [13] = assay: Antibacterial activity against Staphylococcus aureus at 100 ug/disc after 24 hrs by disc diffusion method; format: functional; conditions: read-out: DIZ; summary of the method: as §2
Klebsiella pneumoniae [14] = assay: Antibacterial activity against Klebsiella pneumoniae […] after 24 hrs by agar streak dilution method; format: functional
Aspergillus fumigatus [15] = assay: Antifungal activity against Aspergillus fumigatus after 48 hrs by agar streak dilution method; format: functional; summary of the method: as §1
Klebsiella pneumoniae [16] = assay: Antibacterial activity against Klebsiella pneumoniae at 100 ug/disc after 24 hrs by disc diffusion method; format: functional; conditions: read-out: DIZ; summary of the method: as §2
Shigella flexneri [17] = assay: Antibacterial activity against Shigella flexneri at 100 ug/disc after 24 hrs by disc diffusion method; format: functional; conditions: read-out: DIZ; summary of the method: as §2
Pseudomonas aeruginosa [18] = assay: Antibacterial activity against Pseudomonas aeruginosa […] after 24 hrs by agar streak dilution method; format: functional
Shigella flexneri [19] = assay: Antibacterial activity against Shigella flexneri after 24 hrs by agar streak dilution method; format: functional; summary of the method: as §3
Escherichia coli [20] = assay: Antibacterial activity against Escherichia coli at 100 ug/disc after 24 hrs by disc diffusion method; format: functional; conditions: read-out: DIZ; summary of the method: as §2
Aspergillus clavatus [21] = assay: Antifungal activity against Aspergillus clavatus at 100 ug/disc after 24 hrs by disc diffusion method; format: functional; conditions: read-out: DIZ; summary of the method: as §2
Aspergillus niger [22] = assay: Antifungal activity against Aspergillus niger at 100 ug/disc after 24 hrs by disc diffusion method; format: functional; conditions: read-out: DIZ; summary of the method: as §2
Pseudomonas aeruginosa [23] = assay: Antibacterial activity against Pseudomonas aeruginosa at 100 ug/disc after 24 hrs by disc diffusion method; format: functional; conditions: read-out: DIZ; summary of the method: as §2
Aspergillus fumigatus [24] = assay: Antifungal activity against Aspergillus fumigatus at 100 ug/disc after 24 hrs by disc diffusion method; format: functional; conditions: read-out: DIZ; summary of the method: as §2

Row | Structure (SMILES) | MIC (Aspergillus niger [1]) [µg/mL] | zone of inhibition at 100 µg/disc (Salmonella typhi [2]) [mm] | zone of inhibition at 100 µg/disc (Bacillus cereus [3]) [mm] | MIC (Candida albicans [4]) [µg/mL] | MIC (Proteus vulgaris [5]) [µg/mL] | zone of inhibition at 100 µg/disc (Proteus vulgaris [6]) [mm] | MIC (Staphylococcus aureus [7]) [µg/mL] | zone of inhibition at 100 µg/disc (Candida albicans [8]) [mm] | MIC (Salmonella typhi [9]) [µg/mL] | MIC (Bacillus cereus [10]) [µg/mL] | MIC (Aspergillus clavatus [11]) [µg/mL] | zone of inhibition at 100 µg/disc (Staphylococcus aureus [13]) [mm] | MIC (Klebsiella pneumoniae [14]) [µg/mL] | MIC (Aspergillus fumigatus [15]) [µg/mL] | zone of inhibition at 100 µg/disc (Klebsiella pneumoniae [16]) [mm] | zone of inhibition at 100 µg/disc (Shigella flexneri [17]) [mm] | MIC (Pseudomonas aeruginosa [18]) [µg/mL] | MIC (Shigella flexneri [19]) [µg/mL] | zone of inhibition at 100 µg/disc (Escherichia coli [20]) [mm] | zone of inhibition at 100 µg/disc (Aspergillus clavatus [21]) [mm] | also measured
1 | CCN1CCN(CC2SC(c3ccc(F)cc3)N(c3ccc(Nc4nc(Oc5cc(=O)n(C)c6ccccc56)nc(N(C)C)n4)cc3)C2=O)CC1 (stereo not given) | 12.5 (≈ 17.6 µM) | 27 | 28 | 25 (≈ 35.2 µM) | 25 (≈ 35.2 µM) | 22 | 6.25 (≈ 8.8 µM) | 25 | 6.25 (≈ 8.8 µM) | 6.25 (≈ 8.8 µM) | 25 (≈ 35.2 µM) | 27 | 25 (≈ 35.2 µM) | 12.5 (≈ 17.6 µM) | 25 | 19 | 12.5 (≈ 17.6 µM) | 25 (≈ 35.2 µM) | 28 | 25 | MIC (Escherichia coli [12]): 6.25 µg/mL (≈ 8.8 µM); zone of inhibition at 100 µg/disc (Aspergillus niger [22]): 26 mm; zone of inhibition at 100 µg/disc (Pseudomonas aeruginosa [23]): 25 mm; zone of inhibition at 100 µg/disc (Aspergillus fumigatus [24]): 28 mm
2 | CCN1CCN(CC2SC(c3cccc(F)c3)N(c3ccc(Nc4nc(Oc5cc(=O)n(C)c6ccccc56)nc(N(C)C)n4)cc3)C2=O)CC1 (stereo not given) | 12.5 (≈ 17.6 µM) | 24 | 23 | 25 (≈ 35.2 µM) | 50 (≈ 70.4 µM) | 19 | 12.5 (≈ 17.6 µM) | 25 | 6.25 (≈ 8.8 µM) | 6.25 (≈ 8.8 µM) | 50 (≈ 70.4 µM) | 20 | 25 (≈ 35.2 µM) | 50 (≈ 70.4 µM) | 22 | 25 | 50 (≈ 70.4 µM) | 12.5 (≈ 17.6 µM) | 23 | 24 | MIC (Escherichia coli [12]): 6.25 µg/mL (≈ 8.8 µM); zone of inhibition at 100 µg/disc (Aspergillus niger [22]): 25 mm; zone of inhibition at 100 µg/disc (Pseudomonas aeruginosa [23]): 20 mm; zone of inhibition at 100 µg/disc (Aspergillus fumigatus [24]): 24 mm
3 | CCN1CCN(CC2SC(c3ccc(Cl)cc3)N(c3ccc(Nc4nc(Oc5cc(=O)n(C)c6ccccc56)nc(N(C)C)n4)cc3)C2=O)CC1 (stereo not given) | 25 (≈ 34.4 µM) | 20 | 28 | 12.5 (≈ 17.2 µM) | 25 (≈ 34.4 µM) | 25 | 6.25 (≈ 8.61 µM) | 27 | 50 (≈ 68.8 µM) | 6.25 (≈ 8.61 µM) | 12.5 (≈ 17.2 µM) | 26 | 6.25 (≈ 8.61 µM) | 12.5 (≈ 17.2 µM) | 26 | 26 | 50 (≈ 68.8 µM) | 12.5 (≈ 17.2 µM) | 27 | 23 | MIC (Escherichia coli [12]): 12.5 µg/mL (≈ 17.2 µM); zone of inhibition at 100 µg/disc (Aspergillus niger [22]): 26 mm; zone of inhibition at 100 µg/disc (Pseudomonas aeruginosa [23]): 23 mm; zone of inhibition at 100 µg/disc (Aspergillus fumigatus [24]): 26 mm
4 | O=C(O)c1cn(C2CC2)c2cc(N3CCNCC3)c(F)cc2c1=O [CIPROFLOXACIN] | – | 30 | 31 | – | 1 (≈ 3.02 µM) | 31 | 1 (≈ 3.02 µM) | – | 1 (≈ 3.02 µM) | 1 (≈ 3.02 µM) | – | 30 | 1 (≈ 3.02 µM) | – | 33 | 32 | 1 (≈ 3.02 µM) | ≤ 3 | 32 | – | zone of inhibition at 100 µg/disc (Pseudomonas aeruginosa [23]): 33 mm
5 | CC(=O)N1CCN(c2ccc(OCC3COC(Cn4ccnc4)(c4ccc(Cl)cc4Cl)O3)cc2)CC1 (stereo not given) [KETOCONAZOLE] | ≤ 3 | – | – | 1 (≈ 1.88 µM) | – | – | – | 33 | – | – | 1 (≈ 1.88 µM) | – | – | 1 (≈ 1.88 µM) | – | – | – | – | – | 31 | zone of inhibition at 100 µg/disc (Aspergillus niger [22]): 30 mm; zone of inhibition at 100 µg/disc (Aspergillus fumigatus [24]): 29 mm
